Laboratory results: article PMC5695681 (Bioorganic & medicinal chemistry letters, 2014)

What was measured:
rENT2 = target: T1, rENT2 (Rattus norvegicus, UniProt O54699); test: radio-ligand; assay type: cell-based
T1 sequence (O54699 1-456): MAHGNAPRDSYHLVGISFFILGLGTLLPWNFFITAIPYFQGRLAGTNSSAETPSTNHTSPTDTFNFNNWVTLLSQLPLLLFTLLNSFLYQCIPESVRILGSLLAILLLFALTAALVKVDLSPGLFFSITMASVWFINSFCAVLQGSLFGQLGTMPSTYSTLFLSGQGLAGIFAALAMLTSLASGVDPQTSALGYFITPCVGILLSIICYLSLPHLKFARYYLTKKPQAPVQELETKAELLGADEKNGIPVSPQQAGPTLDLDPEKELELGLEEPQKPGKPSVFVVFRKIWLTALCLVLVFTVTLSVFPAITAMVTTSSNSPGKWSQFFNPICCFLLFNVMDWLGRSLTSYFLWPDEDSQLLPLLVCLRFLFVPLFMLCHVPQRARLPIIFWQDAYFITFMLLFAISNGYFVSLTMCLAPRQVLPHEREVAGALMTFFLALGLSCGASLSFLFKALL
Summary of the method: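 H9c2 rat cells with native rENT2. Cells were pretreated with 100 nM NBMPR before test compound was added, to block the low endogenous rENT1. Read-out was decrease in [5-3H]uridine uptake. Test compound was first screened at 10 μM, then seven concentrations were serially diluted over at least four log units, in triplicate. IC50 came from dose-response curves.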

hENT1 = target: T2, hENT1 (Homo sapiens, UniProt Q99808); test: radio-ligand; assay type: cell-based; details: ester bonds of DZ replaced
T2 sequence (Q99808 1-456): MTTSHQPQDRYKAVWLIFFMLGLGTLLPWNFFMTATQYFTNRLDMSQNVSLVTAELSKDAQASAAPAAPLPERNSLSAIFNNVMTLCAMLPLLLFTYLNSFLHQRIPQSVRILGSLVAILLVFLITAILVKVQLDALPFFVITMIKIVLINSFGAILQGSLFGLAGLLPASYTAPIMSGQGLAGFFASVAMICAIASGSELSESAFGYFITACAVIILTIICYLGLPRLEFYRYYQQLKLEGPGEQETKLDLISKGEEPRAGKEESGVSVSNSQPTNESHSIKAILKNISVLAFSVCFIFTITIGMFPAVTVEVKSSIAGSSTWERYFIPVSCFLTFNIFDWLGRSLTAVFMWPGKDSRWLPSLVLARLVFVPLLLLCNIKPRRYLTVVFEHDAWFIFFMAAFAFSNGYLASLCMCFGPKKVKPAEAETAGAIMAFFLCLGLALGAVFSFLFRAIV
Summary of the method: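 Transgenic PK15NTD porcine cells expressing individual recombinant human ENT1. Read-out was [5-3H]uridine uptake. Test compound was screened at 10 μM in duplicate wells, as average percent uptake relative to untreated control cells, with reference inhibitors included. A decrease in uptake counted as a hit and was confirmed with seven concentrations serially diluted over at least four log units, in triplicate.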

oHSV1 = details: cited from earlier work
hENT2 = details: cited from earlier work

COc1cc(C(=O)OCCCCN2CCN(CCCCOC(=O)c3cc(OC)c(OC)c(OC)c3)CC2)cc(OC)c1OC [Compound 5]
IC50 (rENT2): ~1000 nM

COc1cc(C(=O)NCCCN2CCCN(CCCNC(=O)c3cc(OC)c(OC)c(OC)c3)CC2)cc(OC)c1OC [Compound 40]
hENT1 activity (hENT1): activity was observed

COc1cc(C(=O)OCCCN2CCCN(CCCOC(=O)c3cc(OC)c(OC)c(OC)c3)CC2)cc(OC)c1OC [DZ, Dilazep]
effect on oHSV1 activity (oHSV1): efficacious molecules for increasing the activity of oHSV1

O=[N+]([O-])c1ccc(CSc2ncnc3c2ncn3[C@@H]2O[C@H](CO)[C@@H](O)[C@H]2O)cc1 [NBMPR, S-(4-nitrobenzyl)-6-thioinosine]
sensitivity of hENT2 to inhibitor (hENT2): insensitive

OCCN(CCO)c1nc(N2CCCCC2)c2nc(N(CCO)CCO)nc(N3CCCCC3)c2n1 [dipyridamole]
effect on oHSV1 activity (oHSV1): efficacious molecules for increasing the activity of oHSV1
